pIC50: −log10 of the molar value.
Legend:
[1] = system: Hepatitis B virus; experiment: Antiviral activity against Hepatitis B virus infected in human HepG2.2.15 cells assessed as inhibition of HBsAg secretion by ELISA; format: functional, organism-based; settings: HepG2 2.2.15
Procedure, shortened: (§1)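 HepG2.2.15 cells (MEM, 10% FBS, 380 µg/ml G418) seeded at 1×10^5 cells/ml, held 24 h at 37 °C, then treated with various drug concentrations; medium with drug renewed every 3 d for up to 9 d. Culture medium sampled on days 3, 6 and 9, stored at -20 °C, and assayed for secreted antigen. Lamivudine as positive control; IC50 = 50% inhibition of secretion; means of at least two experiments.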

[2] = Selectivity index, ratio of CC50 for human HepG2.2.15 cells to IC50 for Hepatitis B virus infected in human HepG2.2.15 cells assessed as inhibition of HBsAg secretion; format: functional
Procedure, shortened: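 Selectivity index computed as CC50/IC50, with CC50 from cell death of HepG2.2.15 cells after 9 days of treatment (OD 450 nm) and IC50 from 50% inhibition of HBeAg or HBsAg secretion in the same cells; medium with drug renewed every 3 d.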

[3] = system: Hepatitis B virus; experiment: Antiviral activity against Hepatitis B virus infected in human HepG2.2.15 cells assessed as inhibition of HBeAg secretion by ELISA; format: functional, organism-based; settings: HepG2 2.2.15; procedure, shortened: as §1
[4] = system: Hepatitis B virus; experiment: Antiviral activity against Hepatitis B virus infected in human HepG2.2.15 cells assessed as inhibition of HBV DNA replication by real-time fluorescence quantitative PCR analysis; format: functional, organism-based; settings: HepG2 2.2.15
[5] = Selectivity index, ratio of CC50 for human HepG2.2.15 cells to IC50 for Hepatitis B virus infected in human HepG2.2.15 cells assessed as inhibition of HBV DNA replication; format: functional
[6] = system: Hepatitis B virus; experiment: Antiviral activity against Hepatitis B virus infected in human HepG2.2.15 cells assessed as inhibition of HBsAg secretion at 37.5 uM after 3 days by ELISA; format: functional; settings: HepG2 2.2.15, 72 h; procedure, shortened: as §1
[7] = system: Hepatitis B virus; experiment: Antiviral activity against Hepatitis B virus infected in human HepG2.2.15 cells assessed as inhibition of HBsAg secretion at 150 uM after 6 days by ELISA; format: functional; settings: HepG2 2.2.15, 144 h; procedure, shortened: as §1
[8] = system: Hepatitis B virus; experiment: Antiviral activity against Hepatitis B virus infected in human HepG2.2.15 cells assessed as inhibition of HBsAg secretion at 75 uM after 6 days by ELISA; format: functional; settings: HepG2 2.2.15, 144 h; procedure, shortened: as §1
[9] = system: Hepatitis B virus; experiment: Antiviral activity against Hepatitis B virus infected in human HepG2.2.15 cells assessed as inhibition of HBsAg secretion at 150 uM after 9 days by ELISA; format: functional; settings: HepG2 2.2.15, 216 h; procedure, shortened: as §1
[10] = system: Hepatitis B virus; experiment: Antiviral activity against Hepatitis B virus infected in human HepG2.2.15 cells assessed as cell survival at 150 uM after 9 days (reference value: 100%); format: functional; settings: HepG2 2.2.15, 216 h
Procedure, shortened: (§2)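 HepG2.2.15 cells (MEM, 10% FBS, 380 µg/ml G418, 37 °C, 5% CO2) seeded at 1×10^5 cells/ml, cultured 24 h, then exposed to various drug concentrations; drug-containing medium renewed every 3 d. OD read at 450 nm after 9 days; percent cell death calculated; CC50 = concentration killing 50% of cells. Means of at least two experiments.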

[11] = system: Hepatitis B virus; experiment: Antiviral activity against Hepatitis B virus infected in human HepG2.2.15 cells assessed as cell survival at 75 uM after 9 days (reference value: 100%); format: functional; settings: HepG2 2.2.15, 216 h; procedure, shortened: as §2
[12] = system: Hepatitis B virus; experiment: Antiviral activity against Hepatitis B virus infected in human HepG2.2.15 cells assessed as cell survival at 37.5 uM after 9 days (reference value: 100%); format: functional; settings: HepG2 2.2.15, 216 h; procedure, shortened: as §2
[13] = system: Hepatitis B virus; experiment: Antiviral activity against Hepatitis B virus infected in human HepG2.2.15 cells assessed as inhibition of HBeAg secretion at 300 uM after 3 days by ELISA; format: functional; settings: HepG2 2.2.15, 72 h; procedure, shortened: as §1
[14] = system: Hepatitis B virus; experiment: Antiviral activity against Hepatitis B virus infected in human HepG2.2.15 cells assessed as inhibition of HBeAg secretion at 75 uM after 3 days by ELISA; format: functional; settings: HepG2 2.2.15, 72 h; procedure, shortened: as §1
[15] = system: Hepatitis B virus; experiment: Antiviral activity against Hepatitis B virus infected in human HepG2.2.15 cells assessed as inhibition of HBeAg secretion at 37.5 uM after 3 days by ELISA; format: functional; settings: HepG2 2.2.15, 72 h; procedure, shortened: as §1
[16] = system: Hepatitis B virus; experiment: Antiviral activity against Hepatitis B virus infected in human HepG2.2.15 cells assessed as inhibition of HBeAg secretion at 300 uM after 6 days by ELISA; format: functional; settings: HepG2 2.2.15, 144 h; procedure, shortened: as §1
[17] = system: Hepatitis B virus; experiment: Antiviral activity against Hepatitis B virus infected in human HepG2.2.15 cells assessed as inhibition of HBeAg secretion at 150 uM after 6 days by ELISA; format: functional; settings: HepG2 2.2.15, 144 h; procedure, shortened: as §1
[18] = system: Hepatitis B virus; experiment: Antiviral activity against Hepatitis B virus infected in human HepG2.2.15 cells assessed as inhibition of HBeAg secretion at 75 uM after 6 days by ELISA; format: functional; settings: HepG2 2.2.15, 144 h; procedure, shortened: as §1
[19] = system: Hepatitis B virus; experiment: Antiviral activity against Hepatitis B virus infected in human HepG2.2.15 cells assessed as inhibition of HBeAg secretion at 37.5 uM after 6 days by ELISA; format: functional; settings: HepG2 2.2.15, 144 h; procedure, shortened: as §1
[20] = system: Hepatitis B virus; experiment: Antiviral activity against Hepatitis B virus infected in human HepG2.2.15 cells assessed as inhibition of HBeAg secretion at 300 uM after 9 days by ELISA; format: functional; settings: HepG2 2.2.15, 216 h; procedure, shortened: as §1
[21] = system: Hepatitis B virus; experiment: Antiviral activity against Hepatitis B virus infected in human HepG2.2.15 cells assessed as inhibition of HBeAg secretion at 150 uM after 9 days by ELISA; format: functional; settings: HepG2 2.2.15, 216 h; procedure, shortened: as §1
[22] = system: Hepatitis B virus; experiment: Antiviral activity against Hepatitis B virus infected in human HepG2.2.15 cells assessed as inhibition of HBV DNA copies per uL at 300 uM after 3 days by real-time fluorescence quantitative PCR analysis; format: functional; settings: HepG2 2.2.15, 72 h
[23] = system: Hepatitis B virus; experiment: Antiviral activity against Hepatitis B virus infected in human HepG2.2.15 cells assessed as inhibition of HBV DNA copies per uL at 150 uM after 3 days by real-time fluorescence quantitative PCR analysis; format: functional; settings: HepG2 2.2.15, 72 h
[24] = system: Hepatitis B virus; experiment: Antiviral activity against Hepatitis B virus infected in human HepG2.2.15 cells assessed as inhibition of HBV DNA copies per uL at 75 uM after 3 days by real-time fluorescence quantitative PCR analysis; format: functional; settings: HepG2 2.2.15, 72 h
[25] = system: Hepatitis B virus; experiment: Antiviral activity against Hepatitis B virus infected in human HepG2.2.15 cells assessed as inhibition of HBV DNA copies per uL at 37.5 uM after 3 days by real-time fluorescence quantitative PCR analysis; format: functional; settings: HepG2 2.2.15, 72 h
[26] = system: Hepatitis B virus; experiment: Antiviral activity against Hepatitis B virus infected in human HepG2.2.15 cells assessed as inhibition of HBV DNA copies per uL at 150 uM after 6 days by real-time fluorescence quantitative PCR analysis; format: functional; settings: HepG2 2.2.15, 144 h
[27] = system: Hepatitis B virus; experiment: Antiviral activity against Hepatitis B virus infected in human HepG2.2.15 cells assessed as inhibition of HBV DNA copies per uL at 75 uM after 6 days by real-time fluorescence quantitative PCR analysis; format: functional; settings: HepG2 2.2.15, 144 h
[28] = system: Hepatitis B virus; experiment: Antiviral activity against Hepatitis B virus infected in human HepG2.2.15 cells assessed as inhibition of HBV DNA copies per uL at 300 uM after 9 days by real-time fluorescence quantitative PCR analysis; format: functional; settings: HepG2 2.2.15, 216 h
[29] = system: Hepatitis B virus; experiment: Antiviral activity against Hepatitis B virus infected in human HepG2.2.15 cells assessed as inhibition of HBV DNA copies per uL at 75 uM after 9 days by real-time fluorescence quantitative PCR analysis; format: functional; settings: HepG2 2.2.15, 216 h

| SMILES | pIC50 [1] | Ratio CC50/IC50 [2] | pIC50 [3] | pIC50 [4] | Ratio CC50/IC50 [5] | inhibition at 37.5 µM [6] | inhibition at 150 µM [7] | inhibition at 75 µM [8] | inhibition at 150 µM [9] | viability at 150 µM [10] | viability at 75 µM [11] | viability at 37.5 µM [12] | inhibition at 300 µM [13] | inhibition at 75 µM [14] | inhibition at 37.5 µM [15] | inhibition at 300 µM [16] | inhibition at 150 µM [17] | inhibition at 75 µM [18] | inhibition at 37.5 µM [19] | inhibition at 300 µM [20] | other results |
| --- | --- | --- | --- | --- | --- | --- | --- | --- | --- | --- | --- | --- | --- | --- | --- | --- | --- | --- | --- | --- | --- |
| COc1cc(/C=C/C(=O)O/N=C/c2ccco2)cc2c1OCO2 | 4.20 | 12.9 | 4.12 | 3.85 | 5.87 | 22.3% | 58.5% | 40.1% | 67.3% | 91.5% | 95.4% | 109% | 59.8% | 32.1% | 24.9% | 62% | 55.5% | 37.8% | 30.7% | 74.6% | inhibition at 150 µM [21]: 65.2%; inhibition at 300 µM [22]: 46.5%; inhibition at 150 µM [23]: 40.7%; inhibition at 75 µM [24]: 29.4%; inhibition at 37.5 µM [25]: 19.8%; inhibition at 150 µM [26]: 42.9%; inhibition at 75 µM [27]: 39.4%; inhibition at 300 µM [28]: 61.5%; inhibition at 75 µM [29]: 39.6% |
| COc1cc(/C=C/C(=O)O/N=C/c2ccccn2)cc2c1OCO2 | 4.20 | 10.27 | 4.14 | 4.02 | 6.78 | 17.2% | 59.6% | 43.9% | 70% | 82.8% | 94.2% | 101% | 54.2% | 27.3% | 17.8% | 75.4% | 63.5% | 42.3% | 22.7% | 82.6% | inhibition at 150 µM [21]: 65.3%; inhibition at 300 µM [22]: 41.1%; inhibition at 150 µM [23]: 34.9%; inhibition at 75 µM [24]: 28.6%; inhibition at 37.5 µM [25]: 21.6%; inhibition at 150 µM [26]: 44.8%; inhibition at 75 µM [27]: 39.2%; inhibition at 300 µM [28]: 67.5%; inhibition at 75 µM [29]: 47.3% |
| Nc1ccn([C@@H]2CS[C@H](CO)O2)c(=O)n1 [LAMIVUDINE] | 3.63 | 2.42 | 3.57 | 5.16 | 82.84 | 11.6% | 30.7% | 24.1% | 55.9% | 82.4% | 95.9% | 118% | 30.9% | 15.1% | 10.1% | 39.9% | 31.1% | 22.1% | 12.8% | 4% | inhibition at 150 µM [21]: 45.4%; inhibition at 300 µM [22]: 59.5%; inhibition at 150 µM [23]: 46.6%; inhibition at 75 µM [24]: 46%; inhibition at 37.5 µM [25]: 40%; inhibition at 150 µM [26]: 66.8%; inhibition at 75 µM [27]: 58.9%; inhibition at 300 µM [28]: 86.4%; inhibition at 75 µM [29]: 76.7% |
| O=C(/C=C/c1ccc2c(c1)OCO2)O/N=C/c1ccccn1 | 4.85 | 17.85 | 5.21 | 4.63 | 10.8 | 36.4% | 80.5% | 67.3% | 86.9% | 53.8% | 72.9% | 79.3% | 63.5% | 47.5% | 31.7% | 85.1% | 77.6% | 74.8% | 66.5% | 96.4% | inhibition at 150 µM [21]: 95.9%; inhibition at 300 µM [22]: 62.8%; inhibition at 150 µM [23]: 45.8%; inhibition at 75 µM [24]: 36.9%; inhibition at 37.5 µM [25]: 30.4%; inhibition at 150 µM [26]: 61.6%; inhibition at 75 µM [27]: 47.6%; inhibition at 300 µM [28]: 85.8%; inhibition at 75 µM [29]: 68.7% |
